Columns and labels:
[1] = species: Homo sapiens; assay: Selectivity ratio, ratio of displacement of Alexa Fluor 647 labelled ligand from His6-tagged BRD4 BD1 (1 to 477 residues)/BD2 Y390A mutant (unknown origin) to displacement of SGRG-K(Ac)-GG-K(Ac)-GLG-K(Ac)-GGAKRHRKV-biotin) from His6/FLAG-tagged TEV fused ATAD2 bromodomain (981 to 1121 residues) expressed in Escherichia coli BL21(DE3) cells
[2] = biological target: Bromodomain-containing protein 3 (Homo sapiens, UniProt Q15059, Y73A); assay: Displacement of Alexa Fluor 647 labelled ligand from His6-tagged BRD3 BD2(1 to 435 residues)/BD1 Y73A mutant (unknown origin) after 30 mins by TR-FRET assay
Summary of the method: (§1)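 BET selectivity by TR-FRET fluoroligand displacement. Uses tandem BET bromodomain constructs carrying a mutation in the non-assayed bromodomain.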

[3] = biological target: T1, ATPase family AAA domain-containing protein 2 (Homo sapiens, UniProt Q6PL18); assay: Inhibition of ATAD2 bromodomain in human HUT78 chromatin lysate after 2 hrs by bromosphere competition binding assay
T1 sequence (Q6PL18 whole entry): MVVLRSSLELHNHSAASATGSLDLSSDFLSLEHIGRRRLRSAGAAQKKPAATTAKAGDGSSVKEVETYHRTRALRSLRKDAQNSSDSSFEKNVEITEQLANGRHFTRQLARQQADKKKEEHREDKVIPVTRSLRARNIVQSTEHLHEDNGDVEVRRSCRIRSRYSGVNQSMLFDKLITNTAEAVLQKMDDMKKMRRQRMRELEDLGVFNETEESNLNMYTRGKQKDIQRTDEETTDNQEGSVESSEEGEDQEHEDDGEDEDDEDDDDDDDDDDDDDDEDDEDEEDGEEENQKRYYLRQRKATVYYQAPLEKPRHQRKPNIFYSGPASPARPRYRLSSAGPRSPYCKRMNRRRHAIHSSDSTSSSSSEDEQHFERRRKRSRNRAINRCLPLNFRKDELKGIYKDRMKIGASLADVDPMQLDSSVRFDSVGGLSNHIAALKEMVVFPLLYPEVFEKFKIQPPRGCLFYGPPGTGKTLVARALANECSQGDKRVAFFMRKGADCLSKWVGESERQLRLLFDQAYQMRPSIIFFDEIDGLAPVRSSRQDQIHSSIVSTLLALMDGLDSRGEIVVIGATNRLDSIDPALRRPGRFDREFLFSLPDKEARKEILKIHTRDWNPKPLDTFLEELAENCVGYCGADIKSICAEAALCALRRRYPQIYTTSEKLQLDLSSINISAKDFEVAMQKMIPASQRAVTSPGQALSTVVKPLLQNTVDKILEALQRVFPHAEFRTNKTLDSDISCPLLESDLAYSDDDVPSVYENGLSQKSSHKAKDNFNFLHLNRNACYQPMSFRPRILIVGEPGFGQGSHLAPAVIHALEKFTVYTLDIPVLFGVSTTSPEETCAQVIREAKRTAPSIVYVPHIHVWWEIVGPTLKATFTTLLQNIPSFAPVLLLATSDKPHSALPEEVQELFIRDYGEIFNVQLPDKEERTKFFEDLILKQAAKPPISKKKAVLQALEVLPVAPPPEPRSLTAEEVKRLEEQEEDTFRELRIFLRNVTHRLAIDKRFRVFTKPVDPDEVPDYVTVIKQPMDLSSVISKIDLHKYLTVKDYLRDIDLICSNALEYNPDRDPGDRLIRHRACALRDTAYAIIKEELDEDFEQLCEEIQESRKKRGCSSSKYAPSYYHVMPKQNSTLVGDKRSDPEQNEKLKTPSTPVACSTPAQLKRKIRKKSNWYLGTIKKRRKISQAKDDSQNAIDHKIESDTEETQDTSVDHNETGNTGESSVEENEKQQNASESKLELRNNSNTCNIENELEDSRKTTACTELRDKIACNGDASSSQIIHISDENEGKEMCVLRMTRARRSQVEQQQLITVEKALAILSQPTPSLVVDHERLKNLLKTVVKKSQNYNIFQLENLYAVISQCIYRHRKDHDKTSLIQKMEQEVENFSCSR
Summary of the method: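 Bromosphere chemoproteomic assay. Measures competitive inhibition of binding of endogenous full-length ATAD2 from Hut-78 cells.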

[4] = biological target: Bromodomain testis-specific protein (Homo sapiens, UniProt Q58F21, Y66A); assay: Displacement of Alexa Fluor 647 labelled ligand from His6/FLAG-tagged TEV fused BRDT BD2(1 to 397 residues)/[…] mutant (unknown origin) after 30 mins by TR-FRET assay; summary of the method: as §1
[5] = biological target: T1, ATPase family AAA domain-containing protein 2; assay: Displacement of SGRG-K(Ac)-GG-K(Ac)-GLG-K(Ac)-GGAKRHRKV-biotin) from His6/FLAG-tagged TEV fused ATAD2 bromodomain (981 to 1121 residues) (unknown origin) expressed in Escherichia coli BL21(DE3) cells after 30 mins by TR-FRET assay

Chain of Bromodomain-containing protein 3 (Q15059 2-726 Y73A limits assumed): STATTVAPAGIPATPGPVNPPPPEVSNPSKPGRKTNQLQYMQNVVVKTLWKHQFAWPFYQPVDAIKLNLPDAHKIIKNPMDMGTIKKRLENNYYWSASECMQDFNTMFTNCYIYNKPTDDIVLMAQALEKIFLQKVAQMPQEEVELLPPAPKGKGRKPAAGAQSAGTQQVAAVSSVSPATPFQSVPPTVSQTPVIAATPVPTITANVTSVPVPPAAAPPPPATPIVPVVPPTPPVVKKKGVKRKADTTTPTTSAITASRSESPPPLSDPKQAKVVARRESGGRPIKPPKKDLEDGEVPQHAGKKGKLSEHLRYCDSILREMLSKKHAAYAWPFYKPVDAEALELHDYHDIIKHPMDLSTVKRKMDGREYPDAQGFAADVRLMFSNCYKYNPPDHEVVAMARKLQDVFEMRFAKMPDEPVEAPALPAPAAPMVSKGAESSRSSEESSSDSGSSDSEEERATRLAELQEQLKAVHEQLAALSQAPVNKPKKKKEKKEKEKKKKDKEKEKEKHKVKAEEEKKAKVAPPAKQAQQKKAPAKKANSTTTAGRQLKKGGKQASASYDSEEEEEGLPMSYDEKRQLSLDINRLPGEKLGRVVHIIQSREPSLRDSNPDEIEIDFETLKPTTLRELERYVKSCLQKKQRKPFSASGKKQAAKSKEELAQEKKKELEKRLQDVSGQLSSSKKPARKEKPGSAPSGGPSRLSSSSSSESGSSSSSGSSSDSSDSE

Selectivity ratio [1]: > 100
IC50 [2]: 31.6 µM
IC50 [3]: 3.98 µM
IC50 [4]: 15.8 µM
IC50 [5]: 0.316 µM
SMILES: CC1(C2CC2)NC(=O)N(CC(=O)Nc2ccc(Br)c(S(=O)(=O)N3CCCCC3)c2)C1=O (racemic)

From ChEMBL document CHEMBL4311956, “A Qualified Success: Discovery of a New Series of ATAD2 Bromodomain Inhibitors with a Novel Binding Mode Using High-Throughput Screening and Hit Qualification” (J Med Chem, 2019)
